Measured values: ChEMBL document CHEMBL1144710, “epigenetic multiple ligands: mixed histone/protein methyltransferase, acetyltransferase, and class III deacetylase (sirtuin) inhibitors” (J Med Chem, 2008)
The source made the active and inactive calls. Unless noted, the calls are words filed in the database; no cut-off is given here.

Columns and labels:
[1] = molecular target: RmtA (Emericella nidulans, UniProt Q5VLE3); assay: Inhibition of Aspergillus nidulans RmtA
In short: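 Enzyme was GST-RmtA fusion expressed in E. coli BL21 and glutathione-affinity purified (500 ng), preincubated with compound for 15 min at room temperature. Then 20 µg chicken erythrocyte core histones and 0.55 µCi [3H]AdoMet were added, 30 min at 30 °C. Stopped with 25% TCA, filtered, counted by liquid scintillation.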

[2] = molecular target: Protein arginine N-methyltransferase 1 (Homo sapiens) (UniProt Q99873); assay: Inhibition of human recombinant PRMT1 assessed as histone H4 methylation at 50 uM
Protein arginine N-methyltransferase 1 (Homo sapiens), sequence (Q99873 whole entry, looked up): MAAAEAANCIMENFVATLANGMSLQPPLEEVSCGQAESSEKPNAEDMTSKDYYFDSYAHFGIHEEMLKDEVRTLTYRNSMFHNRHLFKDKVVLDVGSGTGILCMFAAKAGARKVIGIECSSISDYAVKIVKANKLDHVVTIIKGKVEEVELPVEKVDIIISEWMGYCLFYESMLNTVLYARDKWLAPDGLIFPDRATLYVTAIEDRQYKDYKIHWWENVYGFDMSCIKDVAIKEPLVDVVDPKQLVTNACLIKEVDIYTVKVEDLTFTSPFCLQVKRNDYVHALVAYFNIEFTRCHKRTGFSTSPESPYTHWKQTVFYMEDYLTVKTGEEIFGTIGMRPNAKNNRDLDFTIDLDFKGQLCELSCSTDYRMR

[3] = molecular target: Protein arginine N-methyltransferase 1 (Homo sapiens) (UniProt Q99873); assay: Inhibition of human recombinant PRMT1 assessed as nuclear ribonucleoprotein Npl3p methylation at 100 uM
In short: (§1)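 Recombinant enzymes (0.2 µg) with substrate (0.5 µg: Npl3p for PRMT1, PABP1 for CARM1, histone H3 for SET7), 0.5 µM [3H]AdoMet and 100 µM compound in PBS pH 7.4 with 3.3% v/v DMSO, 90 min at 30 °C. Products separated by 10% SDS-PAGE, transferred to PVDF, detected by fluorography on film overnight.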

[4] = molecular target: T1, Histone-arginine methyltransferase CARM1 (Homo sapiens) (UniProt Q86X55); assay: Inhibition of human recombinant CARM1 assessed as poly(A) binding protein 1 methylation at 100 uM; in short: as §1
T1 sequence (whole entry): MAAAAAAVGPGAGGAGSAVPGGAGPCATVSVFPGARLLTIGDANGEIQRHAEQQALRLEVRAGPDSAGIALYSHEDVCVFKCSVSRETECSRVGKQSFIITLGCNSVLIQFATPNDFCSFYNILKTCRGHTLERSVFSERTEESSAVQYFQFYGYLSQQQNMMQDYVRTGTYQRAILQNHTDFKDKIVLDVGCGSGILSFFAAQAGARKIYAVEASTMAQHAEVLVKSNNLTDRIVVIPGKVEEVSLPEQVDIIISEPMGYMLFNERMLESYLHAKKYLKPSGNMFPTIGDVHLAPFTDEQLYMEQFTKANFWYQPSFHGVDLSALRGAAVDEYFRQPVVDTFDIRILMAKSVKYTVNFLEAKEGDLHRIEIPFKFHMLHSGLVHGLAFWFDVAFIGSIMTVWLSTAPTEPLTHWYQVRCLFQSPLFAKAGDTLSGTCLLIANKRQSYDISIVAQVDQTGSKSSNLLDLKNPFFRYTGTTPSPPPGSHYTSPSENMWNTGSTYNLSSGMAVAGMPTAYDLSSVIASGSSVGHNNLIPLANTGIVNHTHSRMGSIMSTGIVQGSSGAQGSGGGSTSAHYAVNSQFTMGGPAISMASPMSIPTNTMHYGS

[5] = system: U-937; assay: Inhibition of histone H3K4 methylation in human U937 cells at 50 uM after 24 hrs; format: functional, cell-based
In short: (§2)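 U937 cells treated at 50 µM for 24 h. Histones extracted with Triton buffer, then 0.2 M HCl overnight at 4 °C. 3–10 µg run on 15% SDS-PAGE and immunoblotted with anti-monomethyl-H3K4, monomethyl-H4R3 or dimethyl-H3R17 (1:500, overnight 4 °C), ECL detection. Loading controls: total H4 (H3K4), Ponceau Red (Arg marks).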

[6] = system: U-937; assay: Inhibition of histone H4R3 methylation in human U937 cells at 50 uM after 24 hrs; format: functional, cell-based; in short: as §2
[7] = system: U-937; assay: Inhibition of histone H3R17 methylation in human U937 cells at 50 uM after 24 hrs; format: functional, cell-based; in short: as §2
[8] = system: U-937; assay: Inhibition of human p300/CBP in U937 cells at 50 uM assessed as histone H3 acetylation; format: cell-based
In short: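 Source was U937 nuclear extract (10 µg per assay) as p300/CBP HAT, with histone H3 substrate and compound at 50 µM or DMSO control for 90 min. Acetyl-H3 detected by indirect ELISA, quantified against acetylated H3 peptide standard curves, […].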

[9] = molecular target: T2, NAD-dependent protein deacetylase sirtuin-1 (Homo sapiens) (UniProt Q96EB6); assay: Inhibition of human SIRT1 at 25 uM
T2 sequence (whole entry): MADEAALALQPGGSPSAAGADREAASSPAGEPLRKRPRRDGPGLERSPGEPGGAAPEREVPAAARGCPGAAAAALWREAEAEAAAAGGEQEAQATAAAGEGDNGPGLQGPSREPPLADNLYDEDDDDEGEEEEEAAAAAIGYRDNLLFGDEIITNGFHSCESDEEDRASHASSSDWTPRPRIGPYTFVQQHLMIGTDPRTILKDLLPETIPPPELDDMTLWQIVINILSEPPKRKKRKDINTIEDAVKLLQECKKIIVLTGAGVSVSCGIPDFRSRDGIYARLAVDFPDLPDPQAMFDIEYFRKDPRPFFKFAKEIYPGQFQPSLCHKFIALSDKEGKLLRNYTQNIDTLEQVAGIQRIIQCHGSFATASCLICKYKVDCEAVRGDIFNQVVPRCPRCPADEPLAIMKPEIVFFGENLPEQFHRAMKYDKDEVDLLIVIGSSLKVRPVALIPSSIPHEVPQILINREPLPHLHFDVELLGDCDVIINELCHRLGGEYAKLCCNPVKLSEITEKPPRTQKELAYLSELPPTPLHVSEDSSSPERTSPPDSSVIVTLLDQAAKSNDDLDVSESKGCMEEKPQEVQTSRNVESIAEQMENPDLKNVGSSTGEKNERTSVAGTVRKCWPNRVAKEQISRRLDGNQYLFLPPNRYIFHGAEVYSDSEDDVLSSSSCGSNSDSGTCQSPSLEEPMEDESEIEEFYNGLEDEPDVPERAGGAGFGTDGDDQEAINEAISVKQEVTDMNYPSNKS
In short: (§3)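 Fluorescent two-stage assay. SIRT1 (1 U/well) or SIRT2 (5 U/well) with Fluor de Lys-SIRT1/2 substrate, NAD+ and compound at 25 µM, 37 °C for 2 h. Developer II containing nicotinamide then stopped the reaction and generated signal, read at ex 360/em 460 nm.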

[10] = molecular target: T3, NAD-dependent protein deacetylase sirtuin-2 (Homo sapiens) (UniProt Q8IXJ6); assay: Inhibition of human SIRT2 at 25 uM; in short: as §3
T3 sequence (whole entry): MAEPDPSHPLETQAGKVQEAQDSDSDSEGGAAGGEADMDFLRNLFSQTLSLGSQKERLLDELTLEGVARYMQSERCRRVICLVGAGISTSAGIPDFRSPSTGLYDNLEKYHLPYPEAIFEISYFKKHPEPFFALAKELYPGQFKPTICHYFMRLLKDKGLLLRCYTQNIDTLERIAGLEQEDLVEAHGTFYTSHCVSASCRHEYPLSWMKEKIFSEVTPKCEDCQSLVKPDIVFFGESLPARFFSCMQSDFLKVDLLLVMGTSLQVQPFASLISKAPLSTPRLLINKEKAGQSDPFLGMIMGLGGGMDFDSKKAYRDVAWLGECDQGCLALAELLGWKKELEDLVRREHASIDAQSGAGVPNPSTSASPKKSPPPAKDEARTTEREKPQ

[11] = system: U-937; assay: Induction of apoptosis in human U937 cells at 25 uM after 30 hrs; format: functional
In short: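 Apoptosis read as caspase 3 activation by FACS, in U937 cells (RPMI, 10% fetal calf serum, 200000 cells/mL) exposed to 25 µM for 30 h.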

[12] = system: U-937; assay: Induction of granulocytic differentiation in human U937 cells assessed as CD11c expression at 5 uM after 30 hrs; format: functional
In short: (§4)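 U937 cells treated for 30 h, then stained with PE-conjugated CD11c (PE mouse IgG1 as control) for 30 min at 4 °C in the dark and resuspended in PBS with PI (0.25 µg/mL). Read-out is percent CD11c-positive/PI-negative cells, with dead PI-positive cells excluded. Coloured compounds limited the top dose to 5 µM or lower.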

[13] = system: U-937; assay: Induction of granulocytic differentiation in human U937 cells assessed as CD11c expression at 1 uM after 30 hrs; format: functional; details: 5 uM, in the assay text read “at 5 uM” for “at 1 uM”; in short: as §4
[14] = molecular target: T4, Histone-lysine N-methyltransferase SETD7 (Homo sapiens) (UniProt Q8WTS6); assay: Inhibition of human recombinant SET7 assessed as histone H3 protein methylation at 100 uM; in short: as §1
T4 sequence (whole entry): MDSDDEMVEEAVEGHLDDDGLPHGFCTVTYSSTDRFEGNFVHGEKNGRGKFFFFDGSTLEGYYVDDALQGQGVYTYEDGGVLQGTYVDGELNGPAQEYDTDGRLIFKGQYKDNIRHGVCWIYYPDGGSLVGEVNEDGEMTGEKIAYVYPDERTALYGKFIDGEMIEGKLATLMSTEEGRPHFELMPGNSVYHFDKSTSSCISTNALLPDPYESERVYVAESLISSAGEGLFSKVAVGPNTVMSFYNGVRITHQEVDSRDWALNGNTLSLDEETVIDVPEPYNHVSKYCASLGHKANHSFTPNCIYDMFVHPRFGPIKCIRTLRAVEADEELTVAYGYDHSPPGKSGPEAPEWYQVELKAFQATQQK

[15] = system: U-937; assay: Cell cycle arrest in human U937 cells assessed as accumulation at S phase at 25 uM after 30 hrs; format: functional, cell-based
In short: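 U937 cells in RPMI with 10% fetal calf serum, HEPES and glutamine, kept at 200000 cells/mL; treated at 25 µM for 30 h, then the distribution across cell cycle phases was analysed.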

RmtA, sequence (Q5VLE3 whole entry, the tested form may be a part): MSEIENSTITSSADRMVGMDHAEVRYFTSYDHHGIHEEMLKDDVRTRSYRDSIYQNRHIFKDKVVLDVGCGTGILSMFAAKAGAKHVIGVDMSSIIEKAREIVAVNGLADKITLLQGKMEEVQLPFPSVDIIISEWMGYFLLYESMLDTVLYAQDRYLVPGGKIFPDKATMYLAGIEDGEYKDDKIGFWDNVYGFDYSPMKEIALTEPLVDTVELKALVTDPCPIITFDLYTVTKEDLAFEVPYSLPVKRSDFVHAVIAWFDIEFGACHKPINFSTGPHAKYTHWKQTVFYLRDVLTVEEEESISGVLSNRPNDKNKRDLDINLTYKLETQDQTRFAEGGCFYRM

| IC50 [1] | inhibition [2] | Activity [3] | Activity [4] | inhibition [9] | inhibition [10] | Activity [2] | Activity [9] | Activity [10] | Activity [14] | Compound | Activity [5] | Activity [6] | Activity [7] | inhibition [8] | Activity [11] | Activity [12] | Activity [8] | Activity [13] | Activity [15] |
| --- | --- | --- | --- | --- | --- | --- | --- | --- | --- | --- | --- | --- | --- | --- | --- | --- | --- | --- | --- |
| 37 µM | 31% | Active | Active | 45% | 56% |  |  |  | Active | O=C(/C=C/c1cc(Br)c(O)c(Br)c1)c1ccc(C(=O)/C=C/c2cc(Br)c(O)c(Br)c2)cc1 |  | Active | Active | 0% |  |  |  | inactive |  |
| 13.8 µM | 38% | Active | Active | 13% | 9% |  |  |  | Active | O=C(Nc1cc(Br)c(O)c(Br)c1)c1cccc(C(=O)Nc2cc(Br)c(O)c(Br)c2)c1 |  | Active | Active | 81% |  |  |  | inactive |  |
| 40 µM | 17% | Active | Active | 60% | 65% |  |  |  | Active | O=C(/C=C/c1ccc(O)c(Br)c1)/C=C/c1cc(Br)c(O)c(Br)c1 | inactive | Active | Active | 62% | 1% | 68.1% |  |  | Active |
| 48 µM | 70% | Active | Active | 52% | 61% |  |  |  | Active | O=C(/C=C/c1cc(Br)c(O)c(Br)c1)CC(=O)/C=C/c1cc(Br)c(O)c(Br)c1 |  | Active | Active | 58% | 10.5% | 33% |  |  | Active |

Continued, compound first:

| Compound | IC50 [1] | inhibition [2] | Activity [3] | Activity [4] | inhibition [9] | inhibition [10] | Activity [2] | Activity [9] | Activity [10] | Activity [14] | Activity [5] | Activity [6] | Activity [7] | inhibition [8] | Activity [11] | Activity [12] | Activity [8] | Activity [13] | Activity [15] |
| --- | --- | --- | --- | --- | --- | --- | --- | --- | --- | --- | --- | --- | --- | --- | --- | --- | --- | --- | --- |
| O=C(/C=C/c1cc(Br)c(O)c(Br)c1)c1cc(Br)c(O)c(Br)c1 | 29 µM | 61% | inactive | inactive | 35% | 37% |  |  |  |  | Active | Active | Active | 16% |  |  |  |  |  |
| CC(NC(=O)c1ccccc1/N=C/c1c(O)ccc2ccccc12)c1ccccc1 (stereo unspecified) [SIRTINOL] |  |  |  |  |  |  |  |  |  |  |  |  |  |  | 7.5% | 7.5% |  |  |  |
| O=C(/C=C/c1ccc(O)c(Br)c1)/C=C/c1ccc(O)c(Br)c1 | 162 µM |  | Active | Active |  |  | inactive | inactive | inactive |  | inactive | inactive | inactive |  |  |  | inactive |  |  |
| O=C1/C(=C/c2cc(Br)c(O)c(Br)c2)CCC/C1=C\c1cc(Br)c(O)c(Br)c1 | 14 µM | 44% | Active | Active | 50% | 56% |  |  |  | Active | Active | Active | Active | 96% | 2% | 70.9% |  |  | Active |
| O=C(/C=C/c1ccc(O)c(Br)c1)c1cc(Br)c(O)c(Br)c1 | 40 µM | 36% | inactive | inactive | 35% | 38% |  |  |  |  | Active | Active | Active | 0% |  |  |  |  |  |
| O=C(Nc1cccc(NC(=O)c2cc(Br)c(O)c(Br)c2)c1)c1cc(Br)c(O)c(Br)c1 | 61.4 µM | 86% | Active | Active | 2% | 0% |  |  |  | Active |  | Active | Active | 83% |  |  |  | inactive |  |
